Drawing on ChEMBL document CHEMBL4765236, “Insights into the Antimicrobial Activity and Cytotoxicity of Engineered α-Helical Peptide Amphiphiles” (J Med Chem, 2016), this text covers MIC, MHC10 and selectivity ratio for two compounds.

What is called MIC is the lowest concentration that inhibits growth of the organism.

Each structure is given as a SMILES string. Converted amounts (≈) assume the structure as drawn. Where a SMILES comes first, the peptide text is derived from it. Bridges are numbered along the chain shown (N, C = ends). [ ]: non-standard residue; d: D form. The star is where a group is joined. X1 = CC[C@H](C)CCCCC(=O)*; Dab = NCC[C@H](N)C(=O)O Bounds are passed on as bounds.

The subject of data set [1] is Staphylococcus aureus. Put plainly: Antibacterial activity against Staphylococcus aureus GIM 1.160 assessed as bacterial growth inhibition incubated for 18 to 24 hrs by microtiter broth dilution method. Type of data set: functional. Particulars: time 18-24 hrs. Summed up: (§1)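 Log-phase cells (grown overnight at 37 °C, subcultured in MHB) diluted to 10^5 CFU/mL in MHB and mixed 1:1 with serial peptide dilutions prepared in 0.01% acetic acid/0.2% BSA. Incubated 37 °C for 18-24 h. MIC is the lowest concentration giving no growth by OD492. Reported as the average of 3-5 independent experiments.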
For orientation: In broth dilution the organism is exposed to a series of concentrations in liquid medium.

Data set [2] concerns Escherichia coli. Description: Antibacterial activity against Escherichia coli ATCC 35150 assessed as bacterial growth inhibition incubated for 18 to 24 hrs by microtiter broth dilution method. It is filed as functional. The conditions noted are these: time 18-24 hrs. Summed up:
as §1

Data set [3] has as its system Escherichia coli. Put plainly: Antibacterial activity against Escherichia coli ATCC 25922 assessed as bacterial growth inhibition incubated for 18 to 24 hrs by microtiter broth dilution method. Type of data set: functional. The conditions noted are these: time 18-24 hrs. Summed up: as §1
In data set [4] the test system is Salmonella enteritidis. Put plainly: Antibacterial activity against Salmonella enteritidis CICC 21527 assessed as bacterial growth inhibition incubated for 18 to 24 hrs by microtiter broth dilution method. Type of data set: functional, Salmonella enterica subsp. enterica serovar Enteritidis. Particulars: Salmonella enterica, time 18-24 hrs. Summed up:
as §1

The test system of data set [5] is Salmonella typhimurium. Put plainly: Antibacterial activity against Salmonella typhimurium CMCC 51005 assessed as bacterial growth inhibition incubated for 18 to 24 hrs by microtiter broth dilution method. Particulars: Salmonella enterica, time 18-24 hrs. Type of data set: functional, Salmonella enterica subsp. enterica serovar Typhimurium. An outline of the steps:
as §1

For data set [6], the system named is Vibrio parahaemolyticus. Put plainly: Antibacterial activity against Vibrio parahaemolyticus CICC 21617 assessed as bacterial growth inhibition incubated for 18 to 24 hrs by broth dilution method. Type of data set: functional. Particulars: time 18-24 hrs. Summed up:
as §1

Data set [7] has as its system Erythrocyte. Description: Hemolytic activity against human red blood cells assessed as concentration required to cause 10% hemoglobin release measured after 1 hr by microplate reader analysis. Type of data set: ADME, cell-based. Summed up: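 Fresh heparinized human RBCs washed three times in 10 mM PBS pH 7.4 and resuspended to about 1% (v/v) (5.4 × 10^8 cells/mL). Mixed 1:1 with peptide in PBS for 1 h at 37 °C, then centrifuged. Supernatant hemoglobin read at A540. PBS set as 0% and 0.1% Triton X-100 as 100% hemolysis. MHC is the concentration causing 10% hemolysis.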

Data set [8] deals with Micrococcus luteus. Description: Antibacterial activity against Micrococcus luteus CMCC 28001 assessed as bacterial growth inhibition incubated for 18 to 24 hrs by microtiter broth dilution method. It is filed as functional. The conditions noted are these: time 18-24 hrs. An outline of the steps:
as §1

In data set [9] the test system is Staphylococcus aureus. Put plainly: Antibacterial activity against methicillin resistant Staphylococcus aureus ATCC 43300 assessed as bacterial growth inhibition incubated for 18 to 24 hrs by microtiter broth dilution method. The conditions noted are these: time 18-24 hrs. Type of data set: functional. An outline of the steps:
(§2)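 Log-phase bacteria grown at 37 °C in MHB, diluted to 10^5 CFU/mL, mixed 1:1 with serial peptide dilutions (peptide diluted in 0.01% acetic acid, 0.2% BSA); 37 °C for 18-24 h. MIC read by OD492 as lowest concentration giving no growth; mean of 3-5 independent experiments.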

Data set [10] deals with Candida albicans. Put plainly: Antifungal activity against Candida albicans ATCC 10231 assessed as fungal growth inhibition incubated for 18 to 24 hrs by microtiter broth dilution method. The conditions noted are these: time 18-24 hrs. Type of data set: functional. An outline of the steps: as §1
Data set [11] has as its system Bacillus pumilus. Description: Antibacterial activity against Bacillus pumilus CMCC 63202 assessed as bacterial growth inhibition incubated for 18 to 24 hrs by microtiter broth dilution method. It is filed as functional. Particulars: time 18-24 hrs. An outline of the steps: as §1
In data set [12] the test system is Escherichia coli. Description: Antibacterial activity against Escherichia coli O157:H7 CICC 21530 assessed as bacterial growth inhibition incubated for 18 to 24 hrs by microtiter broth dilution method. Type of data set: functional. Particulars: time 18-24 hrs. Summed up:
as §2

A short description of data set [13]: Therapeutic index, ratio of MHC10 for human RBC to geometric mean of peptide MIC for Escherichia coli O157:H7 CICC 21530. Type of data set: toxicity. The conditions noted are these: human red blood cells (RBC), pooled result: one value given for 11 cell lines, strains, targets or settings, read-out: TI. An outline of the steps: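 Therapeutic index = MHC (peptide concentration giving 10% hemolysis of human RBCs, 1 h, 37 °C, A540) divided by geometric mean of MICs from broth microdilution (10^5 CFU/mL in MHB, 37 °C, 18-24 h, OD492).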

Data set [14] deals with Salmonella paratyphi. Description: Antibacterial activity against Salmonella paratyphi A CICC 20501 assessed as bacterial growth inhibition incubated for 18 to 24 hrs by microtiter broth dilution method. It is filed as functional, Salmonella enterica subsp. enterica serovar Paratyphi A. The conditions noted are these: Salmonella enterica, time 18-24 hrs. Summed up:
as §2

In data set [15] the test system is Salmonella enterica subsp. enterica serovar Paratyphi B. Put plainly: Antibacterial activity against Salmonella paratyphi B CICC 21495 assessed as bacterial growth inhibition incubated for 18 to 24 hrs by microtiter broth dilution method. It is filed as functional. Particulars: time 18-24 hrs. An outline of the steps: as §2
For data set [16], the system named is Shigella flexneri. Description: Antibacterial activity against Shigella flexneri CMCC 51571 assessed as bacterial growth inhibition incubated for 18 to 24 hrs by microtiter broth dilution method. The conditions noted are these: time 18-24 hrs. Type of data set: functional. An outline of the steps:
as §1

Data set [17] concerns Bacillus cereus. Put plainly: Antibacterial activity against Bacillus cereus CMCC 63301 assessed as bacterial growth inhibition incubated for 18 to 24 hrs by microtiter broth dilution method. Type of data set: functional. Particulars: time 18-24 hrs. An outline of the steps:
as §1

In data set [18] the test system is Listeria monocytogenes. Put plainly: Antibacterial activity against Listeria monocytogenes CICC 21662 assessed as bacterial growth inhibition incubated for 18 to 24 hrs by microtiter broth dilution method. Type of data set: functional. Particulars: time 18-24 hrs. An outline of the steps: as §1
Data set [19] deals with Pseudomonas fluorescens. Description: Antibacterial activity against Pseudomonas fluorescens CICC 21620 assessed as bacterial growth inhibition incubated for 18 to 24 hrs by microtiter broth dilution method. Type of data set: functional. The conditions noted are these: time 18-24 hrs. An outline of the steps:
as §1

Data set [20] has as its system Salmonella enterica. Description: Antibacterial activity against Salmonella choleraesuis ATCC 13312 assessed as bacterial growth inhibition incubated for 18 to 24 hrs by broth dilution method. Particulars: time 18-24 hrs. Type of data set: functional. An outline of the steps:
as §2

The subject of data set [21] is Staphylococcus aureus. Put plainly: Antibacterial activity against Staphylococcus aureus ATCC 29213 assessed as bacterial growth inhibition incubated for 18 to 24 hrs by microtiter broth dilution method. Particulars: time 18-24 hrs. It is filed as functional. An outline of the steps: as §1
Data set [22] concerns Salmonella paratyphi. Put plainly: Antibacterial activity against Salmonella paratyphi C CICC 21512 assessed as bacterial growth inhibition incubated for 18 to 24 hrs by microtiter broth dilution method. It is filed as functional. The conditions noted are these: Salmonella enterica, time 18-24 hrs. Summed up: as §2
The subject of data set [23] is Listeria monocytogenes. Description: Antibacterial activity against Listeria monocytogenes CICC 21633 assessed as bacterial growth inhibition incubated for 18 to 24 hrs by microtiter broth dilution method. Particulars: time 18-24 hrs. Type of data set: functional. Summed up:
as §1

For `CC[C@H](C)CCCCC(=O)N[C@@H](CCN)C(=O)N[C@H](C(=O)N[C@@H](CCN)C(=O)N[C@H]1CCNC(=O)[C@H]([C@@H](C)O)NC(=O)[C@H](CCN)NC(=O)[C@H](CCN)NC(=O)[C@H](CC(C)C)NC(=O)[C@@H](Cc2ccccc2)NC(=O)[C@H](CCN)NC1=O)[C@@H](C)O` (X1-[Dab]T[Dab][Dab][Dab][dF]L[Dab][Dab]T; lactam 4-C), the MIC was 49.2 µM (≈ 59.2 µg/mL) in data set [1]; 1.54 µM (≈ 1.85 µg/mL) in data set [2]; 0.38 µM (≈ 0.457 µg/mL) in [3]; 1.54 µM (≈ 1.85 µg/mL) in data set [4]; 0.77 µM (≈ 0.927 µg/mL) in [5]; 0.77 µM (≈ 0.927 µg/mL) in data set [6]. The MIC was greater than 98.3 µM in data set [8]; greater than 98.3 µM in data set [9]; 49.2 µM (≈ 59.2 µg/mL) in [10]; 49.2 µM (≈ 59.2 µg/mL) in [11]; 3.07 µM (≈ 3.69 µg/mL) in data set [12]; 0.77 µM (≈ 0.927 µg/mL) in data set [14]. The MIC in [15] was 1.54 µM (≈ 1.85 µg/mL); in [16], 0.77 µM (≈ 0.927 µg/mL); in data set [17], 49.2 µM (≈ 59.2 µg/mL); in data set [18], 24.6 µM (≈ 29.6 µg/mL); in [19], 49.2 µM (≈ 59.2 µg/mL); in data set [20], 1.54 µM (≈ 1.85 µg/mL). Besides, the MIC was found to be 49.2 µM (≈ 59.2 µg/mL) in data set [21], 3.07 µM (≈ 3.69 µg/mL) in [22] and 12.3 µM (≈ 14.8 µg/mL) in [23]. Further, in data set [7], the MHC10 was greater than 98.34 µM. Moreover, the selectivity ratio in data set [13] came out at 165.
On to `C[C@@H]1[C@H](O)[C@@H](C)/C=C/C=C/C=C/C=C/C=C/C=C/C=C/[C@H](O[C@@H]2O[C@H](C)[C@@H](O)[C@H](N)[C@@H]2O)C[C@@H]2O[C@](O)(C[C@@H](O)C[C@@H](O)[C@H](O)CC[C@@H](O)C[C@@H](O)CC(=O)O[C@H]1C)C[C@H](O)[C@H]2C(=O)O` [AMPHOTERICIN B], for which the MIC in data set [1], in data set [2], in data set [3], in [4], in [5] and in [6] was greater than 139 µM each time. Further, the MIC in data set [8] is greater than 139 µM; in [9], greater than 139 µM; in data set [10], 4.33 µM (≈ 4 µg/mL); in data set [11], greater than 139 µM; in [12], greater than 139 µM; in data set [14], greater than 139 µM. Also, the MIC in [15], in data set [16], in data set [17], in data set [18], in [19] and in data set [20] was greater than 139 µM in each case. Besides, the MIC in data set [21], in [22] and in data set [23] was greater than 139 µM in each case. Besides, the MHC10 in [7] came out at 0.54 µM.
